In ChEMBL document CHEMBL1177728, “Discovery and optimization of boronic acid based inhibitors of autotaxin” (J Med Chem, 2010):
Each block holds one compound with its values, some of them ahead of it.

Columns and labels:
Autotaxin [1] = target: T1, Autotaxin (Homo sapiens, UniProt Q13822); test: Inhibition of 6x-histidine-tagged human recombinant ATX expressed in HEK293 cells at 5 uM by CPF assay; format: cell-based
Method in brief: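 FRET substrate CPF4 at 2 μM with purified His-tagged ATX (~40 nM), run as the bis-pNPP format (pH 7.8 Tris-buffered saline, BSA-FAF, 3 h at room temperature). Fluorescence excited at 355 nm, emission 460 and 520 nm. Inhibitor at 5 μM final.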

Autotaxin [2] = target: T1, Autotaxin; test: Inhibition of 6x-histidine-tagged human recombinant ATX expressed in HEK293 cells using bisP-nitrophenyl phosphate as a substrate at 5 uM; format: cell-based
Method in brief: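 bis-pNPP hydrolysis by purified His-tagged ATX (~40 nM) in Tris-buffered saline pH 7.8 with fatty-acid-free BSA 0.2 mg/mL. Bis-pNPP added as 2 mM stock, 3 h at room temperature. p-Nitrophenol read at 405 nm, corrected by 0 h absorbance. IC50 from 10 concentrations (0.025–100 μM); inhibition at 5 μM final; three independent experiments.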

Autotaxin [3] = target: T1, Autotaxin; test: Inhibition of 6x-histidine-tagged human recombinant ATX expressed in HEK293 cells using bisP-nitrophenyl phosphate as a substrate; format: cell-based
Autotaxin [4] = target: T1, Autotaxin; test: Inhibition of 6x-histidine-tagged human recombinant ATX expressed in HEK293 cells assessed as residual activity using bisP-nitrophenyl phosphate as a substrate; values are per cent of control
Autotaxin [5] = target: T1, Autotaxin; test: Inhibition of 6x-histidine-tagged human recombinant ATX expressed in HEK293 cells assessed as lysophosphatidulcholine release; format: cell-based
Method in brief: (§1)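 LPC (18:1) choline release: ATX (~40 nM) secreted by transfected HEK293 cells into serum-free medium, TALON-purified, in 50 mM Tris-HCl pH 7.4 with 0.01% Triton X-100. Substrate added as 80 μM LPC with 10 mM MgCl2 and CaCl2, 3 h at 37 C.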

Autotaxin [6] = target: T1, Autotaxin; test: Inhibition of 6x-histidine-tagged human recombinant ATX expressed in HEK293 cells assessed as residual enzyme activity by lysophosphatidulcholine release assay; format: cell-based
Method in brief: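 Residual activity in the LPC (18:1) choline release assay with purified His-tagged ATX (~40 nM), pH 7.4 Tris with 0.01% Triton X-100, 3 h at 37 C. Inhibitor titrated at 10 concentrations, 0.01–30 μM. Choline detected at 405 nm via choline oxidase/HRP/ABTS.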

Autotaxin [7] = target: T1, Autotaxin; test: Inhibition of 6x-histidine-tagged human recombinant ATX expressed in HEK293 cells assessed as lysophosphatidulcholine release at 5 uM; format: cell-based
Method in brief: as §1, with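 “C. Choline read at 405 nm by choline oxidase/HRP/ABTS with compound-absorbance correction. IC50 over 10 concentrations (0.01–30 μM); inhibition at 5 μM final.” for “C.”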

inhibition (Autotaxin [1]): 89%
inhibition (Autotaxin [2]): 92%
IC50 (Autotaxin [3]; read-out: IC50): 161 nM
Structure (SMILES): CCOc1cc(/C=C2\SC(=O)N(Cc3ccccc3)C2=O)ccc1OCc1ccc(C(=O)O)cc1

residual activity (Autotaxin [4]): 9%
IC50 (Autotaxin [5]): 2900 nM
Activity (Autotaxin [6]): 29%
IC50 (Autotaxin [3]; read-out: IC50): 248 nM
Structure (SMILES): COc1cc(/C=C2\SC(=O)N(Cc3ccccc3)C2=O)ccc1OCc1ccc(C(=O)O)cc1

inhibition (Autotaxin [1]): 85%
inhibition (Autotaxin [2]): 83%
IC50 (Autotaxin [3]; read-out: IC50): 68 nM
Structure (SMILES): COc1cc(/C=C2\SC(=O)N(Cc3ccc(Cl)cc3)C2=O)ccc1OCc1ccncc1

IC50 (Autotaxin [5]): 1070 nM
Activity (Autotaxin [6]): 7%
Structure (SMILES): O=C(O)c1cccc(COc2ccc(/C=C3\SC(=O)N(Cc4ccc(F)cc4)C3=O)cc2)c1

IC50 (Autotaxin [5]): > 5000 nM
inhibition (Autotaxin [7]): 36%
Structure (SMILES): O=C1S/C(=C\c2ccc(OCc3ccccc3B(O)O)cc2)C(=O)N1Cc1ccc(F)cc1

IC50 (Autotaxin [5]): 28.3 nM
inhibition (Autotaxin [7]): 99%
Structure (SMILES): O=C1S/C(=C\c2ccc(OCc3cccc(B(O)O)c3)cc2)C(=O)N1Cc1ccc(F)cc1

residual activity (Autotaxin [4]): 24%
IC50 (Autotaxin [3]; read-out: IC50): 2690 nM
Structure (SMILES): COC(=O)c1ccc(COc2ccc(/C=C3\SC(=O)N(Cc4ccccc4)C3=O)cc2OC)cc1

inhibition (Autotaxin [1]): 55%
inhibition (Autotaxin [2]): 75%
IC50 (Autotaxin [3]; read-out: IC50): 111 nM
Structure (SMILES): Cn1c(=O)n(C)c2cc(/C=C3\SC(=O)N(Cc4ccccc4)C3=O)ccc21

IC50 (Autotaxin [3]; read-out: IC50): > 100000 nM
Structure (SMILES): O=C1S/C(=C\c2ccccc2)C(=O)N1Cc1ccc(F)cc1

IC50 (Autotaxin [5]): 29.6 nM
inhibition (Autotaxin [7]): 100%
Structure (SMILES): O=C1S/C(=C\c2cccc(OCc3ccc(B(O)O)cc3)c2)C(=O)N1Cc1ccc(F)cc1

residual activity (Autotaxin [4]): 33%
IC50 (Autotaxin [5]): > 5000 nM
Activity (Autotaxin [6]): 56%
IC50 (Autotaxin [3]; read-out: IC50): 442 nM
Structure (SMILES): COc1cc(/C=C2\SC(=O)N(Cc3ccc([N+](=O)[O-])cc3)C2=O)ccc1OCc1ccc(C(=O)O)cc1

IC50 (Autotaxin [5]): 2050 nM
Activity (Autotaxin [6]): 42%
Structure (SMILES): COc1cc(/C=C2\SC(=O)N(Cc3ccc(F)cc3)C2=O)ccc1OCc1cccc(C(=O)O)c1

residual activity (Autotaxin [4]): 12%
IC50 (Autotaxin [3]; read-out: IC50): 5870 nM
Structure (SMILES): COc1cc(/C=C2\SC(=O)N(Cc3ccc(F)cc3)C2=O)ccc1OCc1ccccc1

IC50 (Autotaxin [3]; hek293): Not Active
Structure (SMILES): COc1cc(/C=C2\SC(=O)N(Cc3ccc(C(C)(C)C)cc3)C2=O)ccc1OCc1ccccc1

IC50 (Autotaxin [5]): 11.9 nM
inhibition (Autotaxin [7]): 100%
Structure (SMILES): O=C1S/C(=C\c2cccc(OCc3cccc(B(O)O)c3)c2)C(=O)N1Cc1ccc(F)cc1

inhibition (Autotaxin [1]): 67%
residual activity (Autotaxin [4]): 39%
inhibition (Autotaxin [2]): 80%
Structure (SMILES): CCCCCCCC/C=C\CCCCCCCC(=O)OC[C@@H](O)COP(=O)(O)O

IC50 (Autotaxin [5]): > 5000 nM
inhibition (Autotaxin [7]): 11%
Structure (SMILES): O=C1S/C(=C\c2cccc(OCc3ccccc3B(O)O)c2)C(=O)N1Cc1ccc(F)cc1

IC50 (Autotaxin [3]; read-out: IC50): > 100000 nM
Structure (SMILES): O=C1S/C(=C\c2ccccc2)C(=O)N1Cc1ccccc1

IC50 (Autotaxin [3]; read-out: IC50): > 100000 nM
Structure (SMILES): O=C1S/C(=C\c2ccc(OCc3ccccc3)cc2)C(=O)N1Cc1ccc([N+](=O)[O-])cc1

IC50 (Autotaxin [3]; read-out: IC50): > 100000 nM
Structure (SMILES): COC(=O)c1ccc(COc2ccc(/C=C3\SC(=O)N(Cc4ccc(C(C)(C)C)cc4)C3=O)cc2OC)cc1

inhibition (Autotaxin [1]): 77%
inhibition (Autotaxin [2]): 87%
IC50 (Autotaxin [3]; read-out: IC50): 46 nM
Structure (SMILES): CC(C)Cc1ccc(-c2n[nH]c3c2C(c2ccc(N(C)C)cc2)C(C#N)=C(N)O3)cc1 (stereo not drawn)

residual activity (Autotaxin [4]): 32%
IC50 (Autotaxin [3]; read-out: IC50): 2690 nM
Structure (SMILES): O=C1S/C(=C\c2ccc(OCc3ccccc3)cc2)C(=O)N1Cc1ccccc1

inhibition (Autotaxin [1]): 66%
inhibition (Autotaxin [2]): 71%
IC50 (Autotaxin [3]; read-out: IC50): 261 nM
Structure (SMILES): O=C(CSc1nc2ccc(N3C(=O)c4ccccc4C3=O)cc2s1)Nc1cccc(Cl)c1

residual activity (Autotaxin [4]): 37%
IC50 (Autotaxin [3]; read-out: IC50): 700 nM
Structure (SMILES): O=C1S/C(=C\c2ccc(OCc3ccccc3)cc2)C(=O)N1Cc1ccc(F)cc1

IC50 (Autotaxin [3]; read-out: IC50): 100000 nM
Structure (SMILES): COc1cc(/C=C2\SC(=O)N(Cc3ccccc3)C2=O)ccc1OCc1ccccc1

residual activity (Autotaxin [4]): 31%
IC50 (Autotaxin [3]; read-out: IC50): 60900 nM
Structure (SMILES): COC(=O)c1ccc(COc2ccc(/C=C3\SC(=O)N(Cc4ccc([N+](=O)[O-])cc4)C3=O)cc2OC)cc1

IC50 (Autotaxin [3]; hek293): Not Active
Structure (SMILES): O=C1S/C(=C\c2ccccc2)C(=O)N1Cc1ccc([N+](=O)[O-])cc1

IC50 (Autotaxin [3]; read-out: IC50): > 100000 nM
Structure (SMILES): COC(=O)c1ccc(COc2ccc(/C=C3\SC(=O)N(Cc4ccc(F)cc4)C3=O)cc2OC)cc1

inhibition (Autotaxin [7]): 13%
Structure (SMILES): COc1cc(/C=C2\SC(=O)N(Cc3cccc4ccccc34)C2=O)ccc1OCc1ccc(C(=O)O)cc1

inhibition (Autotaxin [7]): 57%
Structure (SMILES): COc1cc(/C=C2\SC(=O)N(Cc3ccc(Cl)cc3)C2=O)ccc1OCc1ccc(C(=O)O)cc1

inhibition (Autotaxin [7]): 19%
Structure (SMILES): C=CCN1C(=O)S/C(=C\c2ccc(OCc3ccc(C(=O)O)cc3)c(OC)c2)C1=O

inhibition (Autotaxin [7]): 38%
Structure (SMILES): COc1cc(/C=C2\SC(=O)N(Cc3ccccc3[N+](=O)[O-])C2=O)ccc1OCc1ccc(C(=O)O)cc1

inhibition (Autotaxin [7]): 21%
Structure (SMILES): COc1cc(/C=C2\SC(=O)N(Cc3ccc(C#N)cc3)C2=O)ccc1OCc1ccc(C(=O)O)cc1

inhibition (Autotaxin [7]): 35%
Structure (SMILES): COc1cc(/C=C2\SC(=O)N(CC(=O)c3ccc(Cl)cc3)C2=O)ccc1OCc1ccc(C(=O)O)cc1

IC50 (Autotaxin [5]): 1630 nM
Activity (Autotaxin [6]): 40%
Structure (SMILES): O=C(O)c1ccc(COc2ccc(/C=C3\SC(=O)N(Cc4ccc(F)cc4)C3=O)cc2)cc1

inhibition (Autotaxin [7]): 51%
Structure (SMILES): COc1cc(/C=C2\SC(=O)N(Cc3ccc(F)cc3Br)C2=O)ccc1OCc1ccc(C(=O)O)cc1

IC50 (Autotaxin [3]; hek293): Not Active
Structure (SMILES): CC(C)(C)c1ccc(CN2C(=O)S/C(=C\c3ccccc3)C2=O)cc1

inhibition (Autotaxin [7]): 13%
Structure (SMILES): COc1cc(/C=C2\SC(=O)N(Cc3ccncc3)C2=O)ccc1OCc1ccc(C(=O)O)cc1

inhibition (Autotaxin [7]): 11%
Structure (SMILES): COc1cc(/C=C2\SC(=O)N(Cc3ccc(C)cc3)C2=O)ccc1OCc1ccc(C(=O)O)cc1

inhibition (Autotaxin [1]): 85%
residual activity (Autotaxin [4]): 10%
IC50 (Autotaxin [5]): 2500 nM
Activity (Autotaxin [6]): 35%
inhibition (Autotaxin [2]): 91%
IC50 (Autotaxin [3]; read-out: IC50): 56 nM
inhibition (Autotaxin [7]): 55%
Structure (SMILES): COc1cc(/C=C2\SC(=O)N(Cc3ccc(F)cc3)C2=O)ccc1OCc1ccc(C(=O)O)cc1

IC50 (Autotaxin [3]; read-out: IC50): > 100000 nM
Structure (SMILES): CC(C)(C)c1ccc(CN2C(=O)S/C(=C\c3ccc(OCc4ccccc4)cc3)C2=O)cc1

IC50 (Autotaxin [3]; read-out: IC50): > 100000 nM
Structure (SMILES): COc1cc(/C=C2\SC(=O)N(Cc3ccc([N+](=O)[O-])cc3)C2=O)ccc1OCc1ccccc1

residual activity (Autotaxin [4]): 33%
IC50 (Autotaxin [5]): 13600 nM
Activity (Autotaxin [6]): 27%
IC50 (Autotaxin [3]; read-out: IC50): 18200 nM
Structure (SMILES): COc1cc(/C=C2\SC(=O)N(Cc3ccc(C(C)(C)C)cc3)C2=O)ccc1OCc1ccc(C(=O)O)cc1
